Source: PubChem BioAssay
SR-BI DiI-HDL act – activators of SR-BI mediated DiI-HDL uptake, primary screen, ldlA[mSR-BI] CHO cells, DiI fluorescence; 3 h; 100 = double the neutral-control signal; activation, % at 12.5 µM; 320,000 tested, 0.096% active;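 active means mean replicate activation of at least 60% and every replicate at or above 60%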;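 further: 0% = median plate neutral-control signal and 100% = twice that signal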
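Test system: SR-BI-overexpressing, LDLR-lacking CHO cells. Measured by: DiI fluorescence, bottom read. Medium: Ham's F12 with 0.5% BSA, HEPES 25 mM, pH 7.4. Timing: 3 h uptake period with compound, 37 °C.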
TMEM16A act – TMEM16A chloride channel activators or potentiators, primary screen, cell-based, HTS | Anoctamin-1 (Mus musculus), Q8BHY3 | HEK293 TMEM16A/YFP-H148Q/I152L, iodide quench fluorescence; active compounds read low | B-score at 10 µM | 340,000 tested, 0.3% active | AID 623877, 2012;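 active means fluorescence-ratio B-score plate-corrected deviation score at least 3 library SD below zero, with starting fluorescence score within 5 deviations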;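 further: channel opened by trigger with iodide after compound preincubation; score built on the fluorescence ratio of max minus min over baseline; more negative score means more quench and so TMEM16A activation or potentiation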
SR-BI DiI inh – inhibitors of SR-BI mediated HDL lipid uptake, primary screen, ldlA[mSR-BI] cells, fluorescence, single point | Scavenger receptor class B member 1 (Mus musculus), Q61009 | ldlA[mSR-BI] CHO cells, DiI-HDL uptake fluorescence, 3 h | inhibition, % at 12.5 µM | 320,000 tested, 0.96% active | AID 488896, 2010;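 active means mean replicate inhibition of at least 70% and a set share of replicates each scoring 70 or more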;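 further: 0% = median of neutral control wells and 100% = median of positive control wells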
TMEM16A inh – TMEM16A chloride channel inhibitors, primary screen, cell-based, HTS; Anoctamin-1 (Mus musculus), Q8BHY3; HEK293 TMEM16A/YFP iodide influx fluorescence, ionomycin; normalized B-score (activity score, 25-100; higher = stronger inhibition) at 10 µM; 310,000 tested, 1.2% active;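 active means ratio plate-corrected score three or more library SD toward inhibition, starting fluorescence score within five deviations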;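 further: score derived from kinetic fluorescence span divided by baseline fluorescence per well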
DNA FID counter – compounds displacing fluorescent DNA intercalator, primary screen, artefact control for HCV NS3 helicase inhibitor project, biochemical, FID fluorescence | DNA fluorescent intercalator displacement | inhibition, % at 7.9 µM | 290,000 tested, 0.17% active; in the data active means inhibition above about 37%;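 further: 0% = vehicle and 100% = reference compound; higher means more ethidium bromide displaced from hairpin DNA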
Kir21 block – inhibitors of mouse Kir2.1 inward-rectifier potassium channel; B-score at 10 µM; AID 1672, 2009; Inward rectifier potassium channel 2 (Mus musculus), P35561; HEK293-Kir2.1, FluxOR thallium flux fluorescence; active compounds read low; 310,000 tested, 0.85% active;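 active means fluorescence ratio B-score at or below minus 3 SD of library scores, with starting-brightness B-score within 2 SD, cut at about -4.2 in these data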;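 further: channel flux triggered by added potassium and thallium sulfate stimulus; B-score of peak minus minimum fluorescence over baseline after thallium stimulus; more negative B-score means stronger Kir2.1 block with less thallium influx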
TMEM16A reconf – TMEM16A chloride channel inhibitors, confirmation, cell-based, re-confirmation; shares compounds with TMEM16A inh; inhibition, % at 10 µM; 2,300 tested, 39% active; HEK293 TMEM16A/YFP-H148Q, iodide quench fluorescence; ionomycin added to raise cell calcium;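 active means mean duplicate percent inhibition, scaled so buffer wells are 0 and the reference blocker 100, over three buffer SD above buffer mean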
TMEM16A Ca cntr – calcium mobilization in TMEM16A/YFP HEK293 cells, confirmation, counter-screen for TMEM16A inhibitor project; shares compounds with TMEM16A inh; calcium response (% of ionomycin), % at 10 µM; 2,300 tested, 2% active; Fluo4 calcium mobilization; AID 652231, 2013;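 active means duplicate-averaged calcium signal over 20% of the ionomycin maximum, relative to buffer baseline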;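 further: each well's signal is peak minus trough fluorescence divided by its pre-addition baseline; 0% = buffer wells and 100% = ionomycin wells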
Parental YFP cnt – iodide YFP quench changes in parental YFP-HEK293, counter-screen for TMEM16A inhibitor project, cell-based; shares compounds with TMEM16A inh; ionomycin; YFP ratio F(max-min)/F0 at 10 µM; 2,300 tested, under 10 active; AID 652233, 2013;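 active means yellow fluorescent protein signal ratio exceeding the buffer control mean by over 5 SD of those controls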;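 further: ratio is mean of duplicate wells from kinetic YFP trace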
ClC-1 rat inh – ClC-1 chloride channel inhibition, selectivity assay for TMEM16A inhibitor project, cell-based, voltage-dependent ClC-1 | CHO ClC-1-YFP, iodide influx fluorescence quench; iodide control reads 0, buffer control 100 | ratio percent, % at 10 µM | 2,300 tested, under 10 active | shares compounds with TMEM16A inh;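 active means duplicate-mean ratio percent above the mean of iodide-only control wells, which defines zero, plus 5 of their SD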;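 further: higher percent means stronger block of ClC-1 iodide influx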
Target sequence (P35524 whole entry, looked up): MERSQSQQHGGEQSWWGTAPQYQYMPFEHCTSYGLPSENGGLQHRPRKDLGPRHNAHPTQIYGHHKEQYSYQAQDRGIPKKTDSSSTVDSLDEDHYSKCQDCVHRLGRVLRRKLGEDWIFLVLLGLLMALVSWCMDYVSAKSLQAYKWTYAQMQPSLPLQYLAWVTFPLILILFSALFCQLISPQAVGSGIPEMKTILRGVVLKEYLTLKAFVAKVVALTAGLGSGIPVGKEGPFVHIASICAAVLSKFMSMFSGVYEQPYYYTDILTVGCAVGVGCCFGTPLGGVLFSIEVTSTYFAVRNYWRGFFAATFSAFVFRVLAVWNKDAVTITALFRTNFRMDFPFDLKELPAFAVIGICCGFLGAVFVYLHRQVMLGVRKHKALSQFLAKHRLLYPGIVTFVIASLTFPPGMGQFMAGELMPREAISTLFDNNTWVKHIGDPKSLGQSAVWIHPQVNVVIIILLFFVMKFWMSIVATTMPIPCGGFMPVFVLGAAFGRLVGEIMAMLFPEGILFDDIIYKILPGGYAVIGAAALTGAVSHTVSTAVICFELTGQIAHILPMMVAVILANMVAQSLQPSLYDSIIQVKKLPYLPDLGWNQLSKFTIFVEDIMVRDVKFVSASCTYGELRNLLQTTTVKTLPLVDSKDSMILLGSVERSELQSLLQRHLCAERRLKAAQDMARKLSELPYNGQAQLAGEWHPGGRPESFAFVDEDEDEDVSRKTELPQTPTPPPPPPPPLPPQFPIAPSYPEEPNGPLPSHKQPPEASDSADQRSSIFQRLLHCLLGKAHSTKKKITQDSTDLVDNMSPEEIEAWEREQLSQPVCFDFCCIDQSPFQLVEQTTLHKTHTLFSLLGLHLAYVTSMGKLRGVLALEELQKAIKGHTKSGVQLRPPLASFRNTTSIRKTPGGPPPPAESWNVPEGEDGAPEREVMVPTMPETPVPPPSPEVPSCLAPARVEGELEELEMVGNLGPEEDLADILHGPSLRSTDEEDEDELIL
Active calls of the source: *; i = inactive; . = no result given; ! = repeats disagree. Shown are actives, neighbours in structure and some others; about 3% of the full set was active somewhere.

SMILES	SR-BI DiI-HDL act	TMEM16A act	SR-BI DiI inh	TMEM16A inh	DNA FID counter	Kir21 block	TMEM16A reconf	TMEM16A Ca cntr	Parental YFP cnt	ClC-1 rat inh
CC(=Nc1ccccc1)C1=C(O)C(Cc2ccccc2)NC1=O (stereo unspecified)	-2	i	2	.	.	.	.	.	.	.
COc1ccccc1N1CCN(C(=O)COc2ccc(C)cc2Br)CC1	-18	i	18	100*	-36	-1.3	i	22%*	-1	2
O=S(=O)(c1ccccc1)N1CCN=C1SCc1ccc(Cl)cc1	2	i	-2	25*	-15	-1.5	i	i	-0.89	-11
CCOC(=O)C(=O)N(CC)C1CCS(=O)(=O)C1 (stereo unspecified)	-8	i	8	100*	3	0.09	i	i	-1	-17
Cc1ccc(Nc2nc(-c3sc(C)nc3C)cs2)cc1	-37	i	37	i	-25	0.5	.	.	.	.
Cc1ccc(C)c(CSc2nnc([C@@H](N)C(C)C)o2)c1	3	i	-3	100*	3	0.56	i	i	-1.1	-2
Cc1cc(=O)n2[nH]c(C)c(-c3ccccc3)c2n1	8	i	-8	i	1	1.6	.	.	.	.
O=C(N/N=C/c1c[nH]c2ccccc12)C1CC1c1ccccc1 (stereo unspecified)	14	i	-14	25*	2	0.01	46%*	i	-0.69	-10
COC(=O)c1cc(CSc2nc3ccccc3[nH]2)oc1C	3	i	-3	25*	-6	-0.45	22%*	i	-0.74	-12
COc1cc(OC)c(NC(=S)Nc2cc(Cl)cc(Cl)c2)cc1Cl	-66	i	66	100*	2	-1	18%*	i	-1.1	-34
CCOC(=O)C1=C(CN2CCN(C(=O)c3ccco3)CC2)NC(=O)NC1c1ccc(Cl)cc1 (stereo unspecified)	-69	i	69	i	-56	-0.98	.	.	.	.
O=S(=O)(Nc1nc2ccccc2nc1N1CCc2ccccc2C1)c1ccc(Cl)cc1	-8	i	8	25*	-10	-0.15	50%*	i	-0.79	-16
C/C(=N\NC(=O)c1cc(-c2ccc(C)s2)[nH]n1)c1ccncc1	16	i	-16	i	-17	2.4	.	.	.	.
CCC(C)N1C(=O)c2ccccc2C1C(=O)NC1CCCCCC1 (stereo unspecified)	36	i	-36	25*	-8	1.9	i	i	-1.1	-17
O=C(Nc1cccc(C(F)(F)F)c1)c1cccnc1NCCc1ccccc1	-9	i	9	25*	8	3.1	i	i	-1.1	-5
NC(=O)c1ccccc1OCC(=O)N1CCCC1c1ccc2c(c1)OCCCO2 (stereo unspecified)	4	i	-4	.	.	.	.	.	.	.
NC(=O)c1ccc(NC(=O)COC(=O)C2(c3cccc(F)c3)CCCC2)cc1	-33	i	33	i	-19	-0.06	.	.	.	.
CC(C)C(NC(=O)c1ccc2c(c1)OCO2)C(=O)N/N=C/c1cccs1 (stereo unspecified)	7	i	-7	i	-3	1.6	.	.	.	.
Cn1c(=O)c(=O)n(C)c2cc(S(=O)(=O)N3CCCCCC3)ccc21	13	i	-13	25*	1	0.44	i	i	-1.1	7
COc1ccc(OC)c(N(CC(=O)NCCSCc2ccco2)S(=O)(=O)c2ccc(OC)c(OC)c2)c1	15	i	-15	i	-54	-0.06	.	.	.	.
CCN(C(=S)NCc1ccccc1)c1cccc2ccccc12	-11	i	11	25*	-14	-2	i	i	-1.2	-8
Cc1ccc(CNC(=O)c2ccccc2NS(=O)(=O)c2ccc(Cl)nc2)cc1	0	i	0	100*	-28	-1.2	18%*	i	-1.1	-26
COc1ccc2ccccc2c1/C=N/NC(=S)Nc1cc(S(=O)(=O)N2CCOCC2)ccc1N1CCOCC1	17	i	-17	i	-2	0.09	.	.	.	.
O=C1C=C(N2CCN(c3ccccn3)CC2)C(=O)c2c(O)ccc(O)c21	-16	i	16	.	.	.	.	.	.	.
CCOc1ccc(NC(=O)CN(C)C(=O)c2n[nH]c(=O)c3ccccc23)cc1OCC	11	i	-11	.	.	.	.	.	.	.
SMILES	SR-BI DiI-HDL act	TMEM16A act	SR-BI DiI inh	TMEM16A inh	DNA FID counter	Kir21 block	TMEM16A reconf	TMEM16A Ca cntr	Parental YFP cnt	ClC-1 rat inh
CCN(c1cccc(C(F)(F)F)c1)S(=O)(=O)c1ccc2c(c1)CCN2C(C)=O	-9	.	9	25*	-18	-1.7	18%*	i	-0.86	-6
Cc1cccc(-n2ncc3c(=O)[nH]c(SCC(=O)NCCC4=CCCCC4)nc32)c1	9	i	-9	.	.	.	.	.	.	.
CN(CC(=O)Nc1cccc(F)c1)C(=O)c1ccccc1-n1cnnn1	6	i	-6	.	.	.	.	.	.	.
COc1ccc2[nH]c3c(c2c1)CCN1C(=O)N([C@@H](C)C(=O)NC2CCN(Cc4ccccc4)CC2)C(=O)[C@]31C	-56	i	56	i	14	-1.6	.	.	.	.
Cc1ccsc1/C=N/Nc1ncc(Cl)cc1Cl	-44	i	44	100*	-3	-0.65	40%*	i	-0.94	-8
O=C(NCCC1=CCCCC1)c1ccc(Cl)c(S(=O)(=O)Nc2ccccc2)c1	16	i	-16	100*	-14	1.4	i	i	-1	-13
O=C(Nc1ccc(S(=O)(=O)N2CCOCC2)cc1)c1ccc(CN2CCc3ccccc3C2)cc1	.	.	.	100*	3	-0.48	50%*	i	-1.1	-28
